# According to ChEMBL document CHEMBL1137561 (J Med Chem, 2007):
# pEC50, pKi: −log10 of the molar value.
# Assays:
# [1] = target: Human immunodeficiency virus type 1 reverse transcriptase (Human immunodeficiency virus 1, UniProt Q72547, Y188L); assay: Inhibition of HIV1 reverse transcriptase Y188L mutant
# [2] = target: Human immunodeficiency virus type 1 reverse transcriptase (Human immunodeficiency virus 1, UniProt Q72547, L100I); assay: Inhibition of HIV1 reverse transcriptase L100I mutant
# [3] = tested on: Human immunodeficiency virus 1; assay: Antiviral activity against HIV1 with reverse transcriptase Y181C mutation in MT4 cells assessed as inhibition of viral induced cytopathic effect by MTT method; format: functional, organism-based; details: Human immunodeficiency virus 1, MT4
# Procedure, shortened: (§1)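 MT-4 cells infected with the HIV-1 NNRTI-resistant mutant strain. Viable cells scored at day 5 post-infection by the MTT tetrazolium colorimetric method. […] Values are means ± SD from at least two experiments.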
# [4] = tested on: Human immunodeficiency virus 1; assay: Antiviral activity against HIV1 with reverse transcriptase Y188L mutation in MT4 cells assessed as inhibition of viral induced cytopathic effect by MTT method; format: functional, organism-based; details: Human immunodeficiency virus 1, MT4
# Procedure, shortened: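 MT-4 cells infected with the HIV-1 NNRTI-resistant mutant strain. Viable cells scored at day 5 post-infection by the MTT tetrazolium colorimetric method. Values are means ± SD from at least two experiments.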
# [5] = target: Human immunodeficiency virus type 1 reverse transcriptase (Human immunodeficiency virus 1, UniProt Q72547, K103N); assay: Inhibition of HIV1 reverse transcriptase K103N mutant
# [6] = Selectivity index, ratio of CC50 for MT4 cells to EC50 for HIV1 NL43 infected MT4 cells; format: functional
# [7] = target: Human immunodeficiency virus type 1 reverse transcriptase (Human immunodeficiency virus 1, UniProt Q72547, V179D); assay: Inhibition of HIV1 reverse transcriptase V179D mutant
# [8] = Cytotoxicity against MT4 cells after 4 days by MTT method; format: cell-based; details: human
# Procedure, shortened: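 Mock-infected (noninfected) MT-4 cells, run in parallel with the antiviral test. Viable cells read by the MTT tetrazolium colorimetric method. […] Means ± SD from at least two experiments. The top concentration was limited where compounds precipitated in the culture medium.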
# [9] = tested on: Human immunodeficiency virus 1; assay: Antiviral activity against HIV1 with reverse transcriptase IRLL98 mutation in MT4 cells assessed as inhibition of viral induced cytopathic effect by MTT method; format: functional, organism-based; details: Human immunodeficiency virus 1, MT4
# [10] = target: Human immunodeficiency virus type 1 reverse transcriptase (Human immunodeficiency virus 1, UniProt Q72547); assay: Inhibition of wild type HIV1 3B reverse transcriptase
# [11] = tested on: Human immunodeficiency virus 1; assay: Antiviral activity against HIV1 NL43 in MT4 cells assessed as inhibition of viral induced cytopathic effect after 5 days by MTT method; details: Human immunodeficiency virus 1, NL43, MT4, 120 h
# [12] = target: Human immunodeficiency virus type 1 reverse transcriptase (Human immunodeficiency virus 1, UniProt Q72547, V106A); assay: Inhibition of HIV1 reverse transcriptase V106A mutant
# [13] = Inhibition of HIV1 reverse transcriptase Y1811 mutant; set-up: species or system Human immunodeficiency virus 1
# Procedure, shortened: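 Recombinant HIV-1 RT Y181I mutant, purified to >95%, 10 min preincubation with inhibitor. Radioactive nucleotide incorporation into poly(rA)/oligo(dT) 10:1 was followed at varied nucleotide substrate levels, sampling every 2 min for initial velocities. Inhibitor spanned 0.2–5 Ki. Ki came from Lineweaver-Burk and Dixon plots. Means ± SD of at least three experiments.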
# [14] = tested on: Human immunodeficiency virus 1; assay: Antiviral activity against HIV1 with reverse transcriptase K103N mutation in MT4 cells assessed as inhibition of viral induced cytopathic effect by MTT method; format: functional, organism-based; details: Human immunodeficiency virus 1, MT4; procedure, shortened: as §1
# [15] = Resistance index, Ratio of EC50 for drug-resistant HIV1 with RT Y181C mutation in MT4 cells to EC50 for HIV1 NL43 in MT4 cells
# [16] = Resistance index, Ratio of EC50 for drug-resistant HIV1 with RT IRLL98 mutation in MT4 cells to EC50 for HIV1 NL43 in MT4 cells
# [17] = Resistance index, Ratio of EC50 for drug-resistant HIV1 with RT Y188L mutation in MT4 cells to EC50 for HIV1 NL43 in MT4 cells
# [18] = Resistance index, Ratio of EC50 for drug-resistant HIV1 with RT K103N mutation in MT4 cells to EC50 for HIV1 NL43 in MT4 cells
Structure (SMILES),pKi [1],pKi [2],pEC50 [3],pEC50 [4],pKi [5],Ratio CC50/EC50 [6],pKi [7],CC50 at 96 h [8] [µM],pEC50 [9],pKi [10],pEC50 [11],pKi [12],pKi [13],pEC50 [14],Ratio EC50 [15],Ratio EC50 [16],Ratio EC50 [17],Ratio EC50 [18]
Cc1c(Cc2c(F)cccc2F)nc(N2CCSCC2)[nH]c1=O,< 4.70,5.30,< 5.00,< 5.00,< 4.70,>18500,4.40,> 74,< 5.00,6.82,8.40,7.05,< 4.70,< 5.00,–,–,–,–
CCN(C)c1nc(Cc2c(F)cccc2F)c(C)c(=O)[nH]1,–,–,6.15,5.10,–,>4722,–,> 85,6.38,–,7.74,–,–,5.34,39,23,444,256
Cc1c(Cc2c(F)cccc2F)nc(N2CCN(C)CC2)[nH]c1=O,–,–,–,–,–,>125,< 4.40,> 75,–,5.70,6.22,6.05,–,–,–,–,–,–
COc1ccccc1N1CCN(c2nc(Cc3c(F)cccc3F)c(C)c(=O)[nH]2)CC1,4.59,5.00,–,–,< 4.70,170,5.30,37,–,6.60,6.66,6.30,< 4.70,–,–,–,–,–
O=c1cc(Cc2c(F)cccc2F)nc(N2CCCCCC2)[nH]1,–,–,6.37,< 5.00,–,>3545,–,> 78,5.85,–,7.66,–,–,< 5.00,19,64,–,–
Cc1c(Cc2c(F)cccc2F)nc(N2CCOCC2)[nH]c1=O,< 4.70,6.05,< 5.00,< 5.00,< 4.70,>3000,5.08,> 78,< 5.00,7.30,7.59,6.40,< 4.70,< 5.00,–,–,–,–
CC1CCCCN1c1nc(Cc2c(F)cccc2F)cc(=O)[nH]1 (centres undefined),–,–,5.94,< 5.00,–,>729,–,> 78,5.52,–,6.97,–,–,< 5.00,11,28,–,–
Cc1c(Cc2c(F)cccc2F)nc(N2CCCCC2C)[nH]c1=O (centres undefined),–,–,6.85,< 5.00,–,8333,–,75,5.85,–,8.05,–,–,< 5.00,16,156,–,–
Cc1ccnc2c1NC(=O)c1cccnc1N2C1CC1 [NEVIRAPINE],–,–,6.06,–,–,–,–,> 7,5.00,–,7.10,–,4.46,5.74,–,–,–,–
CC1CCCN(c2nc(Cc3c(F)cccc3F)cc(=O)[nH]2)C1 (centres undefined),–,–,6.37,< 5.00,–,>2437,–,> 78,5.74,–,7.49,–,–,< 5.00,13,56,–,–
CN1CCN(c2nc(Cc3c(F)cccc3F)cc(=O)[nH]2)CC1,< 4.70,< 4.70,–,–,< 4.70,>13,< 4.40,> 78,–,4.95,5.22,< 4.40,< 4.70,–,–,–,–,–
Cc1c(Cc2c(F)cccc2F)nc(N2CCC(C)CC2)[nH]c1=O,–,–,–,< 5.00,–,>750,–,> 75,< 5.00,–,7.00,6.30,–,< 5.00,–,–,–,–
